Rad51 HR inh = Rad51 (human) homologous recombination inhibition; Q06609; hRad51 DNA strand exchange, fluorescence dequenching; inhibition, % at 10 µM; 200,000 tested, 0.085% active;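 active = inhibition above 40% at the single screening dose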
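Material: hRad51 filaments on single-stranded DNA; Reagent: Donor/quencher-labelled 47-bp dsDNA substrate; Compound: 10 µM final, single point; Schedule: 37 °C 15-min filament assembly, 30-min compound preincubation, 15-min exchange; Technique: FRET fluorescence, excitation 485 nm, emission 520 nm; Benchmarks: control wells and blank wells on each plate.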
KCC2 mod = modulators of human KCC2 chloride dependent transport; Q9H2X9; KCC2 cells, thallium flux FluoZin-2 fluorescence; B-score of Tl+ flux slope (higher = more flux/activation; lower = inhibition) at 10 µM; 190,000 tested, 2.2% active; AID 1456;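 active = thallium flux slope and its plate-corrected score both differing from the plate sample mean at a set confidence after two filtering rounds, in either direction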;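 note: slope of fluorescence scaled to starting intensity during 10 to 20 s after thallium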
Target sequence (Q9H2X9 whole entry, looked up): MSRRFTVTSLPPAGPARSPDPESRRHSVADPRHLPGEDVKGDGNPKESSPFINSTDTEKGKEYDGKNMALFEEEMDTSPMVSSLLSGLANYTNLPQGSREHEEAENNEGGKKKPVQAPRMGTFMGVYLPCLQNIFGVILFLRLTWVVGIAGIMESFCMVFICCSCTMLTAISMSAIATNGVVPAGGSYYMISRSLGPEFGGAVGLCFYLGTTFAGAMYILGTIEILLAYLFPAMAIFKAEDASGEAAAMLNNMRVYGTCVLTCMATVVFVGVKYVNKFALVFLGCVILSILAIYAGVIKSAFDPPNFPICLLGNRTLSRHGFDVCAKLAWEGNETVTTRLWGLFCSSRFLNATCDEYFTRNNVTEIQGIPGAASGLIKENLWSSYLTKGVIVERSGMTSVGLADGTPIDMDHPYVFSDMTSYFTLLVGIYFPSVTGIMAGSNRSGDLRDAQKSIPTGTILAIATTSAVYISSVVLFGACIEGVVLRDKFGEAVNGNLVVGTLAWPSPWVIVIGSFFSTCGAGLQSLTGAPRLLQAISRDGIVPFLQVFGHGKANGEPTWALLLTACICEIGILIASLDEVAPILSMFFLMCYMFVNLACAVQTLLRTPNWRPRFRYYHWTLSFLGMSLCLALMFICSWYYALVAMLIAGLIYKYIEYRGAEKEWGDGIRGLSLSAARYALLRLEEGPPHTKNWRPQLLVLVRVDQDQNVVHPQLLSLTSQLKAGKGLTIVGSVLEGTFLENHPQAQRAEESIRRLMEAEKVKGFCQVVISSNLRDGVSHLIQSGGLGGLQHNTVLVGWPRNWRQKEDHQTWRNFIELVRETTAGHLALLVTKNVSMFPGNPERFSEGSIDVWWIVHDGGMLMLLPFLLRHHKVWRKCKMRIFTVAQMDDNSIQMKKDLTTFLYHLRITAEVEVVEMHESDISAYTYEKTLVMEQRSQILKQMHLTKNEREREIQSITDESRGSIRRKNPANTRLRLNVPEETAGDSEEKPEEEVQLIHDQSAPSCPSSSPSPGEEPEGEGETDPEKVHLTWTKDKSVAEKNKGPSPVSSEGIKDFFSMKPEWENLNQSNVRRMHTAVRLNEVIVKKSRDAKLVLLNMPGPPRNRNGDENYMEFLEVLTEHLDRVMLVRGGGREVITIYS
Ins promoter up = MIN6 insulin promoter up-regulation. z-score at 5 µM. MIN6 insulin promoter-GFP reporter, high-content imaging; hits give high values. 190,000 tested, 0.3% active;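 active = z-score above 3 at 5 µM with at least 500 cells counted in the well; inconclusive = wells under 500 cells, flagged as cytotoxic or low count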
SKKanGAS inh = SKKanGAS growth inhibition | inhibition, % at 7.5 µM | S. pyogenes SKKanGAS, kanamycin growth, BacTiter-Glo, 6 h | 300,000 tested, 1.3% active;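 active = mean replicate score, as percent of positive control median, at least 50; inconclusive = mean below 50 but one replicate at or above 50; inactive = mean and every replicate below 50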;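 note: strain carries kanamycin resistance gene driven by streptokinase promoter and grows in 40 µg/ml kanamycin; loss of luminescence reflects streptokinase promoter inhibition or plain growth inhibition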
Autophagy mod = modulators of autophagy | MEF GFP-LC3 puncta imaging; test concentration mostly 10 µM | calls only at 10 µM (by protocol) | 190,000 tested, 0.98% active | AID 463193;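 active = percentage of spot-positive cells more than 3 SD above its plate mean, without a fluorescence outlier flag or 80% toxicity; inconclusive = no clear call, values can overlap the other calls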
WT yeast gro inh = growth inhibition of WT yeast, mitochondrial fusion screen; mitochondrial fusion phenotypic screen, WT strain; inhibition, % at 10 µM; 190,000 tested, 2.1% active; AID 1362; in the data active = inhibition above about 58%; tested in S. cerevisiae
KCC2 secondary = KCC2 (human) modulation, secondary assay | 3,700 tested, 15% active | shares compounds with KCC2 mod | normalised thallium flux (F/F0 slope) at 10 µM | AID 1713 | HEK293-KCC2, thallium flux, FluoZin2 fluorescence; hits give high values;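 active = thallium flux slope above the same plate's solvent-only control mean plus 3 SD; inconclusive = the two replicate wells disagree; inactive = no significant difference from solvent-only control wells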
KCC2 bumet counter = thallium flux persisting under bumetanide in KCC2 cells, counter-screen secondary assay; shares compounds with KCC2 mod; HEK293-KCC2 + bumetanide/ouabain, thallium flux FluoZin2; hits give high values; normalized thallium flux at 10 µM; 3,700 tested, 49% active; AID 1714;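 active = thallium entry rate above the same plate's blocked-transporter control wells by more than 3 SD; inconclusive = the two repeat wells disagree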;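 note: raw slope of fluorescence over initial fluorescence between 10 and 20 s after thallium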
KCC2 secondary2 = KCC2 (human) modulation, second secondary assay | shares compounds with KCC2 mod | HEK293-KCC2, thallium flux FluoZin2 fluorescence; actives lie on both sides; F/F0 rise rate, 10–20 s post-thallium | normalized thallium flux at 10 µM | 3,700 tested, 23% active;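 active = thallium flux slope more than 3 SD above or below the plate's solvent-only control mean, mostly below; inconclusive = the two repeat wells disagreed; inactive = no significant shift from solvent-only controls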
HEK counter1 = acts in parental HEK cells, KCC2 counter-screen; 3,700 tested, 46% active; thallium flux rate (normalised fluorescence) at 10 µM; AID 1716; HEK293 parental cells, thallium flux FluoZin2, ouabain; baseline-ratio fluorescence slope, 10–20 s after thallium; shares compounds with KCC2 mod;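 active = thallium flux rate significantly above the same plate's solvent-only control wells, beyond their mean plus 3 SD; inconclusive = the two replicate wells gave conflicting results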
KCC2 ouabain = modulates human KCC2 on retest with ouabain; 3,700 tested, 48% active; HEK293-KCC2, thallium flux FluoZin2 fluorescence; bidirectional: low = inhibitor, high = activator; shares compounds with KCC2 mod; raw Tl+ flux slope (below DMSO = inhibition, above = activation) at 10 µM;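 active = thallium flux slope beyond 3 SD from same-plate DMSO control mean in most replicates, usually higher, sometimes lower; inconclusive = repeat tests gave conflicting results; inactive = no significant difference from controls in most replicates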;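 note: slope of initial-normalized fluorescence between seconds 10 and 20 after thallium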
HEK counter2 = parental HEK flux effect, counter-screen 2; shares compounds with KCC2 mod; HEK293 parental, thallium flux FluoZin-2 fluorescence slope; thallium flux slope at 10 µM; 3,700 tested, 33% active;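 active = thallium flux slope above the same plate's solvent-control mean plus 3 SD in both duplicate wells; inconclusive = duplicate wells that disagreed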;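 note: run without ouabain in cells lacking the KCC2 cotransporter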
Each line names hits and unclear results; the compound was inactive in the other large screens (follow-up assays come after a bar, where shown). The list is not random: actives were taken first. Their share in the collection is about 4.2%.

NC(=S)N=Nc1c(O)n(Cc2ccc(F)cc2)c2ccccc12	KCC2 mod 4.7 | KCC2 secondary inconclusive | KCC2 bumet counter 0.01 | KCC2 secondary2 inactive | HEK counter1 0.014 | KCC2 ouabain 0.029 | HEK counter2 0.012
Cc1[nH]c2ccccc2c1SCC(=O)N1CCN(c2ccccc2)CC1	KCC2 mod -3.9 (no result: Ins promoter up) | KCC2 secondary inactive | KCC2 bumet counter inactive | KCC2 secondary2 0.022 | HEK counter1 inactive | KCC2 ouabain 0.015 | HEK counter2 inactive
O=C(O)C1CCCN1c1ncccc1[N+](=O)[O-] (centres undefined)	none (no result: SKKanGAS inh)
CN(C)c1ccc(N=C/C=C2\N(C)c3ccccc3C2(C)C)cc1	none (no result: Rad51 HR inh, Ins promoter up)
O=C(NC(=S)Nc1ccccn1)c1cncc(Br)c1	KCC2 mod 6.22 (no result: Rad51 HR inh) | KCC2 secondary inactive | KCC2 bumet counter 0.0168 | KCC2 secondary2 inactive | HEK counter1 0.0146 | KCC2 ouabain inconclusive | HEK counter2 0.014
O=C1c2oc3ccc(Cl)cc3c(=O)c2C(c2cccc(Br)c2)N1CCO (centres undefined)	none
O=C(C1CCCN(S(=O)(=O)c2cccs2)C1)N1CCc2ccccc2C1 (centres undefined)	KCC2 mod -3.04 | KCC2 secondary inactive | KCC2 bumet counter inactive | KCC2 secondary2 inactive | HEK counter1 inactive | KCC2 ouabain 0.0156 | HEK counter2 inactive
COc1ccccc1C(=O)Nc1ccc2c(c1)n(C)c(=O)n2C	none (no result: Rad51 HR inh, KCC2 mod, Ins promoter up, Autophagy mod, WT yeast gro inh)
CNS(=O)(=O)c1cccc2nsnc12	none | KCC2 secondary inactive | KCC2 bumet counter inconclusive | KCC2 secondary2 inactive | HEK counter1 inactive | KCC2 ouabain inactive | HEK counter2 inactive
COc1ccccc1C(=O)NC(=S)N1CCc2ccccc21	KCC2 mod 6.54 (no result: Rad51 HR inh) | KCC2 secondary inactive | KCC2 bumet counter 0.0188 | KCC2 secondary2 inactive | HEK counter1 0.00855 | KCC2 ouabain inconclusive | HEK counter2 inactive
O=C(CN1CCOCC1)NN1CC(=O)N(c2ccc(Cl)cc2)CC1=O	none (no result: Autophagy mod, WT yeast gro inh)
CCOC(=O)c1cc(=O)c2ccc(OCC(=O)Nc3ccc(F)cc3)cc2o1	none (no result: Autophagy mod, WT yeast gro inh)
COc1ccccc1-c1cc(C(=O)N2CCCc3ccccc32)no1	KCC2 mod -3.93 | KCC2 secondary inactive | KCC2 bumet counter inactive | KCC2 secondary2 inactive | HEK counter1 inconclusive | KCC2 ouabain 0.0161 | HEK counter2 inactive
CCC(O)CNc1nc(-n2nc(C)cc2C)nc2sc3c(c12)CCCC3 (centres undefined)	none (no result: Rad51 HR inh, KCC2 mod, SKKanGAS inh, Autophagy mod, WT yeast gro inh)
Cc1c(NS(=O)(=O)c2ccc3c(c2)OCCO3)cccc1-c1nc2cccnc2s1	none
CN(C(=S)NC(=O)/C=C/c1ccc(F)cc1)C1CCCCC1	KCC2 mod 12.1 (no result: Rad51 HR inh) | KCC2 secondary inactive | KCC2 bumet counter 0.072 | KCC2 secondary2 inactive | HEK counter1 0.0192 | KCC2 ouabain inconclusive | HEK counter2 0.0136
COCCNC(=O)COc1ccc(C)cc1C	KCC2 mod -4.4 | KCC2 secondary inactive | KCC2 bumet counter inactive | KCC2 secondary2 inactive | HEK counter1 inactive | KCC2 ouabain inactive | HEK counter2 inconclusive
O=C(NCc1ccco1)/C(=C/c1ccc(Br)cc1)NC(=O)c1ccco1	none (no result: Rad51 HR inh, KCC2 mod, Ins promoter up, Autophagy mod, WT yeast gro inh)
COc1cc(-c2nc3ccccc3s2)ccc1O	none (no result: KCC2 mod, WT yeast gro inh)
Cn1c(NCCCO)nc2c1c(=O)n(Cc1ccccc1F)c(=O)n2C	none | KCC2 secondary inactive | KCC2 bumet counter inconclusive | KCC2 secondary2 inactive | HEK counter1 inactive | KCC2 ouabain inactive | HEK counter2 inactive
CC(C)n1c(-c2ccc(N(C)C)cc2)nc2ccccc21	KCC2 mod -3.32 (no result: SKKanGAS inh) | KCC2 secondary inactive | KCC2 bumet counter inactive | KCC2 secondary2 inactive | HEK counter1 inconclusive | KCC2 ouabain inactive | HEK counter2 inactive
CC(C)(C)OC(=O)N1CCC(c2cc(=O)n3[nH]cc(C(=O)NC4CCCC4)c3n2)CC1	none
O=C1CCCCN1CCCC(=O)N1CCCC(Nc2ccc(F)c(F)c2)C1 (centres undefined)	none (no result: Rad51 HR inh, KCC2 mod, Ins promoter up, Autophagy mod, WT yeast gro inh)
Cc1ccc(Cl)cc1NC(=O)CCC(=O)NCc1ccco1	none (no result: Rad51 HR inh, KCC2 mod, Ins promoter up, Autophagy mod, WT yeast gro inh)
COc1ccc(C2CC(c3ccccc3)=NN2C(=O)CCC(=O)O)cc1 (centres undefined)	none (no result: Rad51 HR inh, KCC2 mod, Ins promoter up, Autophagy mod, WT yeast gro inh)
CCCn1c(SCC(N)=O)nc2c(c1=O)C1(CCCC1)Cc1ccccc1-2	none (no result: Rad51 HR inh, KCC2 mod) | KCC2 secondary 0.0132 | KCC2 bumet counter 0.031 | KCC2 secondary2 inactive | HEK counter1 0.0169 | KCC2 ouabain inconclusive | HEK counter2 0.0123
CCN1/C(=C/c2ccc3cc(C)ccc3[n+]2CC)Sc2ccccc21	none (no result: Ins promoter up, SKKanGAS inh, Autophagy mod)
COc1ccc(C(=O)NC(=S)N2CCCc3ccccc32)cc1OC	KCC2 mod 5.27 | KCC2 secondary inactive | KCC2 bumet counter 0.0231 | KCC2 secondary2 inactive | HEK counter1 0.0124 | KCC2 ouabain inconclusive | HEK counter2 0.0121

Screening data as filed in PubChem.
